Legend:
[1] = molecular target: Glutamate NMDA receptor; experiment: Inhibition of N-methyl-D-aspartate glutamate receptor (NMDA receptor) from homogenized rat brain membrane, using [3H]-MK-801 as a radioligand
Procedure, shortened: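 Male Sprague-Dawley rat (200-300 g) cortical membranes, washed and preincubated 20 min at 23 °C in 5 mM Tris-HCl pH 7.4. Duplicate aliquots (ca. 0.75 mg protein) incubated 60 min at 23 °C with displacer plus [3H]-(+)-10 added as 100 µL of 50 nM stock. Filter-bound radioactivity counted by liquid scintillation; Ki reported.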

[2] = system: Mus musculus; experiment: Inhibition of N-Methyl-D,L-aspartate induced convulsions in mice following 500 mg/kg i.p.; format: functional; settings: ip, route intraperitoneal
[3] = system: Mus musculus; experiment: Tested for inhibition of convulsions induced by N-Methyl-D,L-aspartate (NMDLA), after sc administration of a dose of […] in mice; format: functional; settings: route subcutaneous
Procedure, shortened: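 Test drug given iv 15 min before the convulsant. NMDLA given at 500 mg/kg, sc or ip. Separately, NMDA given sc at 400 mg/kg. Anticonvulsant ED50 determined.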

[4] = molecular target: T1, Glutamate NMDA receptor (Rattus norvegicus) (UniProt P35439+Q00959+Q00960+Q00961+Q62645+Q8VHN2+Q9R1M7); experiment: Antagonistic activity against N-methyl-D-aspartate glutamate receptor from rat cortical slice; format: functional
Procedure, shortened: (§1)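 Greased-gap recording of NMDA-induced population depolarizations in rat cortical slices. An NMDA concentration-response curve was run, then repeated with antagonist present. Apparent Kb = antagonist concentration/(CR-1), with CR taken at the midpoint of the control curve. If the curve flattened, a lower antagonist concentration was tried. Failing that, the threshold concentration giving significant antagonism was used.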

[5] = molecular target: T1, Glutamate NMDA receptor (Rattus norvegicus); experiment: Antagonistic activity against N-methyl-D-aspartate glutamate receptor from rat cortical slice was determined (expt.2); format: functional; procedure, shortened: as §1
[6] = molecular target: T1, Glutamate NMDA receptor (Rattus norvegicus); experiment: Antagonistic activity against N-methyl-D-aspartate glutamate receptor from rat cortical slice was determined (expt.1); format: functional; procedure, shortened: as §1

CC12NC(Cc3ccc(Br)cc31)c1ccccc12 (stereo in doubt; 88) [listing 1 of 2 here]
Ki [1]: 0.08 µM | ED50 [2]: 1.25 mg/kg | ED50 [3]: 1.42 mg/kg

COc1ccc2c(c1)CC1NC2(C)c2ccccc21 (stereo not given)
Ki [1]: 0.61 µM

CC12NC(c3ccccc31)[C@@H](O)c1ccccc12 (stereo in doubt; (+)120) [listing 1 of 2 here]
Ki [1]: 0.092 µM | ED50 [2]: 0.35 mg/kg

CN1C2Cc3ccccc3C1(O)c1ccccc1C2
Ki [1]: 290 µM

CC12NC(Cc3ccc(Br)cc31)c1ccccc12 (stereo in doubt; 88) [listing 2 of 2 here]
Kb [4]: 0.9 µM

CN1C2(C)Cc3ccccc3C1(C)c1ccccc1C2
Ki [1]: 8.7 µM

CCOC(=O)CC12NC(O)(Cc3ccccc31)c1ccccc12 (stereo not given)
Ki [1]: 3.6 µM

CC12NC(O)(Cc3ccccc31)c1ccccc12 (stereo not given)
Ki [1]: 0.077 µM | Kb [4]: 0.66 µM

CC12NC(c3ccccc31)[C@@H](O)c1ccccc12 (single isomer, unassigned; (-))
Ki [1]: 0.302 µM

CC12NC(Cc3ccccc31)c1ccc(Cl)cc12 (stereo in doubt; 63) [listing 1 of 2 here]
Kb [4]: 1.66 µM

OC12NC(Cc3ccccc31)Cc1ccccc12
Ki [1]: 57 µM

CC12NC(c3ccccc31)[C@@H](O)c1ccccc12 (stereo in doubt; 120) [listing 1 of 2 here]
Kb [4]: 0.28 µM

O[C@@H]1c2ccccc2C2NC1c1ccccc12 (stereo not given in full)
Ki [1]: 110 µM | Kb [4]: 9.6 µM

CC12NC(c3ccccc31)[C@@H](F)c1ccccc12 (stereo not given in full)
Ki [1]: 0.011 µM | ED50 [2]: 1.27 mg/kg | Kb [4]: 0.23 µM

CC12NC(Cc3ccc(SC(F)(F)F)cc31)c1ccccc12 (stereo not given)
Ki [1]: 17 µM

CC12NC(c3ccccc31)[C@H](O)c1ccccc12 (stereo not given in full)
Ki [1]: 2.7 µM

O=C(O)CC12NC(Cl)(Cc3ccccc31)c1ccccc12 (stereo not given)
Ki [1]: > 4500 µM

CC12NC(Cc3ccccc31)c1ccc(Br)cc12 (stereo not given)
Ki [1]: 0.18 µM | Kb [4]: 0.46 µM

c1ccc(SCC23NC(Cc4ccccc42)c2ccccc23)cc1 (stereo not given)
Ki [1]: 73 µM

CCN1C2Cc3ccccc3C1c1ccccc12 (stereo not given)
Ki [1]: 24 µM

CCC12NC(Cc3ccccc31)c1ccccc12 (stereo not given)
Ki [1]: 0.045 µM | Kb [4]: 0.59 µM

CCC12NC(Cc3ccccc31)Cc1ccccc12
Ki [1]: 0.12 µM | Kb [4]: 0.29 µM

CC12NC(Cc3ccccc31)c1cc(O)ccc12 (stereo in doubt; 106) [listing 1 of 2 here]
Kb [4]: 0.24 µM

[O-][S+](CC12NC(Cc3ccccc31)c1ccccc12)c1ccccc1 (stereo not given)
Ki [1]: > 160 µM

CC12NC(Cc3ccccc31)c1cc(O)ccc12 (stereo in doubt; (+)-106) [listing 1 of 2 here]
Kb [4]: 0.14 µM

CCOC(=O)CC12c3ccccc3CC(O)(c3ccccc31)N2O (stereo not given)
Ki [1]: > 4500 µM

CC12NC(Cc3ccccc31)c1ccc(Cl)cc12 (single isomer, unassigned; (+)) [listing 1 of 2 here]
Kb [4]: 0.08 µM

CCC12c3ccccc3CC(Cc3ccccc31)N2C
Ki [1]: 2.04 µM

CC12NC(Cc3ccc(Cl)cc31)c1ccccc12 (stereo in doubt; 64) [listing 1 of 2 here]
Kb [4]: 0.067 µM

CC12NC(Cc3ccc(F)cc31)c1ccccc12 (stereo not given)
Ki [1]: 0.03 µM | Kb [4]: 0.38 µM

CN1C2Cc3ccccc3C1c1ccccc1C2
Ki [1]: 57 µM

CC12NC(c3ccccc31)[C@@H](O)c1ccccc12 (stereo in doubt; (+)120) [listing 2 of 2 here]
Kb [4]: 0.25 µM

CC12NC(Cc3ccc(Br)cc31)c1ccccc12 (single isomer, unassigned; (-))
Ki [1]: 0.113 µM

NC(=O)CC12NC(O)(Cc3ccccc31)c1ccccc12 (stereo not given)
Ki [1]: 6.4 µM

ClCCC12NC(Cl)(Cc3ccccc31)c1ccccc12 (stereo not given)
Ki [1]: 53 µM

CC12NC(Cc3ccc(Br)cc31)c1ccccc12 (single isomer, unassigned; (+)) [listing 1 of 2 here]
Kb [4]: 0.5 µM

CCCC12NC(Cc3ccccc31)c1ccccc12 (stereo not given)
Ki [1]: 8.6 µM

CN1C2Cc3ccccc3C1(C)c1ccccc12 (stereo not given)
Ki [1]: 0.61 µM

CC12NC(Cc3ccc(I)cc31)c1ccccc12 (stereo not given)
Ki [1]: 0.011 µM | Kb [4]: 0.51 µM

CC12NC(Cc3ccccc31)c1cc(O)ccc12 (stereo in doubt; 106) [listing 2 of 2 here]
Ki [1]: 0.049 µM

OCCC12NC(O)(Cc3ccccc31)c1ccccc12 (stereo not given)
Ki [1]: 0.074 µM | Kb [4]: 2.1 µM

CC12NC(Cc3ccc(O)cc31)c1ccccc12 (stereo not given)
Ki [1]: 0.018 µM | Kb [5]: 0.51 µM | Kb [6]: 0.24 µM

CN1C2Cc3ccccc3C1(C)c1ccccc1C2
Ki [1]: 1.2 µM

CC12NC(Cc3ccc(CO)cc31)c1ccccc12 (stereo not given)
Ki [1]: 0.137 µM | ED50 [2]: 1.19 mg/kg | Kb [4]: 0.27 µM

FCC12NC(Cc3ccccc31)c1ccccc12 (stereo not given)
Ki [1]: 0.16 µM | ED50 [2]: 2.55 mg/kg | Kb [4]: 0.72 µM

COc1ccc2c(c1)C1(C)NC(C2)c2ccccc21 (stereo not given)
Ki [1]: 0.046 µM

CC12NC(Cc3ccc(F)cc31)c1ccc(F)cc12 (stereo not given)
Ki [1]: 0.031 µM | Kb [4]: 0.32 µM

CC12NC(Cc3ccccc31)c1cc(O)ccc12 (single isomer, unassigned; (-))
Ki [1]: 0.761 µM

CC12NC(Cc3ccccc31)c1ccc(O)cc12 (stereo not given)
Ki [1]: 0.023 µM | ED50 [2]: 0.43 mg/kg | Kb [4]: 0.13 µM

CC12NC(Cc3ccccc31)Cc1ccc(Cl)cc12 (stereo not given)
Ki [1]: 0.11 µM | Kb [4]: 0.68 µM

CC12NC(Cc3ccc(Br)cc31)c1ccccc12 (single isomer, unassigned; (+)) [listing 2 of 2 here]
Ki [1]: 0.006 µM

CC12NC(F)(Cc3ccccc31)c1ccccc12 (stereo not given)
Ki [1]: 0.93 µM

c1ccc2c(c1)CC1Cc3ccccc3C2N1
Ki [1]: 5.1 µM

OCC(O)[C@]12NC(Cc3ccccc31)c1ccccc12 (stereo not given in full)
Ki [1]: 0.32 µM

OCC12NC(Cc3ccccc31)c1ccccc12 (stereo not given)
Ki [1]: 0.35 µM

CC12NC(c3ccccc31)[C@@H](O)c1ccccc12 (stereo in doubt; 120) [listing 2 of 2 here]
Ki [1]: 0.21 µM

C[C@]12N[C@H](Cc3ccccc31)Cc1ccccc12
Ki [1]: 0.139 µM | Kb [4]: 0.31 µM

COc1ccc2c(c1)C1(C)NC2Cc2ccccc21 (stereo in doubt; 83) [listing 1 of 2 here]
Kb [4]: 0.23 µM

CC12NC(Cc3cc(O)ccc31)c1ccccc12 (stereo not given)
Ki [1]: 0.277 µM | Kb [4]: 0.51 µM

CN1C2CCc3ccccc3C1c1ccccc12 (stereo not given)
Ki [1]: 2.6 µM

CCCCc1ccc2c(c1)C1(C)NC(C2)c2ccccc21 (stereo not given)
Ki [1]: 1.25 µM

CC12NC(Cc3ccccc31)c1ccc(Cl)cc12 (stereo in doubt; (-)-63) [listing 1 of 2 here]
Ki [1]: 0.3 µM

CC12NC(Cc3ccc(Cl)cc31)c1ccccc12 (single isomer, unassigned; (-))
Kb [4]: 0.56 µM

Cc1ccc2c(c1)C1(C)NC(C2)c2ccccc21 (stereo not given)
Ki [1]: 0.034 µM | ED50 [2]: 0.53 mg/kg | Kb [4]: 0.38 µM

CC12NC(Cc3ccc(N)cc31)c1ccccc12 (stereo not given)
Ki [1]: 0.027 µM

CCOC(=O)C(O)[C@]12NC(Cc3ccccc31)c1ccccc12 (stereo not given in full)
Ki [1]: 0.39 µM

NC(=O)CC12NC(Cl)(Cc3ccccc31)c1ccccc12 (stereo not given)
Ki [1]: > 90 µM

CC12NC(Cc3ccc(N=[N+]=[N-])cc31)c1ccccc12 (stereo not given)
Ki [1]: 0.14 µM

CN1C2CCc3ccccc3C1(O)c1ccccc12 (stereo not given)
Ki [1]: > 100 µM

CN1C2CCc3ccccc3C1(C)c1ccccc12 (stereo not given)
Ki [1]: 8.8 µM

CCOC(=O)CC12NC(Cc3ccccc31)c1ccccc12 (stereo not given)
Ki [1]: 0.55 µM

CC12NC(Cc3ccc(Cl)cc31)c1ccccc12 (stereo in doubt; 64) [listing 2 of 2 here]
Ki [1]: 0.011 µM

O[C@H]1c2ccccc2C2NC1c1ccccc12 (stereo not given in full)
Ki [1]: 7.75 µM | Kb [4]: 2.79 µM

CC12NC(Cc3ccccc31)c1ccc(Cl)cc12 (single isomer, unassigned; (+)) [listing 2 of 2 here]
Ki [1]: 0.006 µM

FCCC12NC(Cc3ccccc31)c1ccccc12 (stereo not given)
Ki [1]: 0.174 µM | Kb [4]: 0.23 µM

c1ccc2c(c1)CC1NC2c2ccccc21 (stereo not given)
Ki [1]: 22.6 µM

OCCC12NC(Cc3ccccc31)c1ccccc12 (stereo not given)
Ki [1]: 0.26 µM

COc1ccc2c(c1)C1(C)NC2Cc2ccccc21 (single isomer, unassigned; (+))
Ki [1]: 0.025 µM

COc1ccc2c(c1)C1Cc3ccccc3C2(C)N1 (stereo not given)
Ki [1]: 0.033 µM | Kb [4]: 0.13 µM

CC12NC(Cc3ccccc31)c1ccc(Cl)cc12 (stereo in doubt; (-)-63) [listing 2 of 2 here]
Kb [4]: 0.56 µM

c1ccc2c(c1)CC1NC2(C2SCCCS2)c2ccccc21 (stereo not given)
Ki [1]: > 10 µM

CC12c3ccccc3CC(c3ccccc31)N2O (stereo not given)
Ki [1]: 19 µM | Kb [4]: 45.6 µM

O=C(O)CC12NC(O)(Cc3ccccc31)c1ccccc12 (stereo not given)
Ki [1]: 280 µM

OCCC12NC(Cl)(Cc3ccccc31)c1ccccc12 (stereo not given)
Ki [1]: 0.28 µM

CN1C2(C)Cc3ccccc3C1(C)c1ccccc12 (stereo not given)
Ki [1]: 0.71 µM

CC12NC(Cc3ccccc31)c1cc(O)ccc12 (stereo in doubt; (+)-106) [listing 2 of 2 here]
Ki [1]: 0.023 µM | ED50 [2]: 0.97 mg/kg

C=CC12NC(Cc3ccccc31)c1ccccc12 (stereo not given)
Ki [1]: 0.087 µM | Kb [4]: 0.32 µM

CN1C2Cc3ccccc3C1c1ccccc12 (stereo not given)
Ki [1]: 12 µM

COc1ccc2c(c1)C1(C)NC2Cc2ccccc21 (stereo in doubt; (-)-83)
Ki [1]: 0.102 µM

COc1ccc2c(c1)C1(C)NC2Cc2ccccc21 (stereo in doubt; 83) [listing 2 of 2 here]
Ki [1]: 0.036 µM | ED50 [2]: 0.77 mg/kg

CC12NC(Cc3ccc(-c4ccccc4)cc31)c1ccccc12 (stereo not given)
Ki [1]: 0.032 µM | ED50 [2]: 7.76 mg/kg | Kb [4]: 0.26 µM

CC12NC(Cc3ccccc31)c1ccc(Cl)cc12 (stereo in doubt; 63) [listing 2 of 2 here]
Ki [1]: 0.084 µM

OCCN1C2Cc3ccccc3C1c1ccccc12 (stereo not given)
Ki [1]: 71 µM

O=C(O)C(O)[C@]12NC(Cc3ccccc31)c1ccccc12 (stereo not given in full)
Ki [1]: > 1000 µM
